Compounds with a hit are over-represented: about 2.3% of the library has one in this group of screens.
TRPC6 activator: activates the mouse TRPC6 cation channel | Q61143 | HEK293-TRPC6 membrane potential dye fluorescence; hits give high values | B-score at 10 µM | 0.13% of 310,000 active | AID 2550;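 active = B-score of the integrated fluorescence ratio above library mean plus 3 SD, and starting fluorescence ratio within library mean plus 5 SD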;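 also: higher score means more depolarization so channel activation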
TRPC4 act: TRPC4 (mouse) channel activation | HEK293 TRPC4beta/mu-opioid, Fluo4 calcium fluorescence; hits give high values | 0.49% of 310,000 active | B-score at 10 µM;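 active = B-score above 5 SD of library B-scores, and initial fluorescence ratio not above library mean plus 5 SD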;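 also: positive B-score marks a calcium rise read as TRPC4 activation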
Target sequence (Q9QUQ5 whole entry, looked up): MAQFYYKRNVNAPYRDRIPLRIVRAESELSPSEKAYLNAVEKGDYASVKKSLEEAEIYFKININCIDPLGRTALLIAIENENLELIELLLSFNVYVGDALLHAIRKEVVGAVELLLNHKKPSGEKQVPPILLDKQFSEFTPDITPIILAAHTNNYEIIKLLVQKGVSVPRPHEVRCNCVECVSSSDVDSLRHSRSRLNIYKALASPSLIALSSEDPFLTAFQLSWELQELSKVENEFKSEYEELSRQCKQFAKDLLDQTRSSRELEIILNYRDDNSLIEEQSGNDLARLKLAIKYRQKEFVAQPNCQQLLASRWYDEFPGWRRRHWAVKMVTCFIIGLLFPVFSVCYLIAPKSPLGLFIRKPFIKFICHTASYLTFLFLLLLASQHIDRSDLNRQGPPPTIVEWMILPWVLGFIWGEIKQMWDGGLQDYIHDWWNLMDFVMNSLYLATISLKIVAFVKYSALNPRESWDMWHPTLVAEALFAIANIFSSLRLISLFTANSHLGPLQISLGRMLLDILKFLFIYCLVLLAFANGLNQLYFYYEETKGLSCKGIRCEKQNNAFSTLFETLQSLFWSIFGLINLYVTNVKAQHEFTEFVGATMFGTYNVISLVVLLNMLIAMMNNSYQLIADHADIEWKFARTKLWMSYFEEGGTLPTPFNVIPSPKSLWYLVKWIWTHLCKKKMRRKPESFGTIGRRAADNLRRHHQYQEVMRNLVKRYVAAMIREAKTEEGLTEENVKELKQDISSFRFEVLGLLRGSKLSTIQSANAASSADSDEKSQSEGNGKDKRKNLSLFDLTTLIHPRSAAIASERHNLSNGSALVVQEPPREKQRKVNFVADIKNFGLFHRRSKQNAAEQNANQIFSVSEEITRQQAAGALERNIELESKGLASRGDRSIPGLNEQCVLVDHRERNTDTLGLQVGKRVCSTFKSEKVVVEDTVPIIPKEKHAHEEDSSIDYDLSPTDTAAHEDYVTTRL
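System: HEK293 cells stably co-expressing mouse TRPC4beta and mu-opioid receptor; Schedule: Fluo4 dye loading 45 min at room temperature, 110 s recording; Detection: Fluo4 fluorescence, kinetic; Evaluation: B-scored integrated calcium fluorescence ratio; Controls: buffer (low) and maximal DAMGO (high).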
TRPC4 PAM: allosterically enhances the mouse TRPC4 cation channel | Q9QUQ5 | HEK293 TRPC4beta/mu-opioid, DAMGO EC20, Fluo-4 Ca2+ flux; hits give high values | B-score at 10 µM | 0.42% of 310,000 active | AID 2227;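 active = B-score of calcium response area above 5 SD of library B-scores, with initial fluorescence ratio within 5 SD of library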;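 also: B-score of integrated fluorescence ratio over time as area under calcium response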
TRPC6 inhibitor: inhibitors of mouse TRPC6 channel | Q61143 | HEK293-TRPC6, membrane potential dye, ACh-evoked depolarization; hits give low values | B-score at 10 µM | 1.1% of 310,000 active;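 active = B-score under library mean minus 3 SD, initial fluorescence not abnormally high, positive integrated signal ratio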;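 also: B-score derived from integrated fluorescence ratio over the kinetic read; more negative B-score means stronger inhibition of depolarization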
TRPC4 inh: blocks the mouse TRPC4 cation channel; Q9QUQ5; HEK293 TRPC4beta/mu-opioid, DAMGO-evoked Fluo4 calcium flux; hits give low values; B-score at 10 µM; 0.39% of 300,000 active; AID 2247;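 active = B-score over 3 SD under the library average, no early fluorescence shift, positive overall ratio signal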
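Assay system: Stable TRPC4beta/mu-opioid receptor HEK293 cells | Reagent: DAMGO in two steps, submaximal then maximal | Compound dosing: Single concentration per test compound | Signal: Fluo4 Ca2+ flux fluorescence | Evaluation: Per-well B score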
TRPC4 sel inh 2: second check of whether TRPC6 inhibitors also affect mouse TRPC4; shares compounds with TRPC6 inhibitor; HEK293 TRPC4/MOR, membrane potential dye fluorescence; channel activated by saturating DAMGO dose; inhibition, % at 10 µM; 42% of 920 active;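 active = compounds whose fluorescence signal differed from control wells by over 3 SD, either direction, in both duplicate plates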
TRPC4 spec: mouse TRPC4 off-target activity of TRPC6 inhibitors | AID 2777 | HEK293 TRPC4/mu-opioid, membrane potential fluorescence | activity change, negative = inhibition, % at 10 µM | shares compounds with TRPC6 inhibitor | 61% of 920 active;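 active = rise or fall in signal beyond 3 SD of buffer-only wells in both replicate plates, either sign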;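 also: integrated kinetic ratio of fluorescence range over baseline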
HEK293 MPD ctr 2-1: second check of TRPC6 inhibitor effects in parental HEK293 cells. shares compounds with TRPC6 inhibitor. parental HEK293 membrane potential dye fluorescence; maximal acetylcholine challenge after compound addition. signal change vs control, % at 10 µM. 31% of 920 active;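 active = membrane potential signal moving either way by over 3 SD of the maximum-effect control, in both duplicate plates, meaning non-specific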
HEK293 MPD ctr-1: checks TRPC6 inhibitor effects in parental HEK293 cells; 60% of 920 active; shares compounds with TRPC6 inhibitor; membrane potential signal change, % at 10 µM; parental HEK293 membrane potential dye fluorescence; AID 2780;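 active = membrane potential signal shifting up or down by more than 3 SD of buffer-only wells, on both duplicate plates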
HEK293 MPD ctr-2: checks TRPC6 modulator effects in parental HEK293 cells. shares compounds with TRPC6 inhibitor. membrane potential dye fluorescence. membrane potential signal change, % at 10 µM. 51% of 2,400 active;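 active = membrane potential signal moves up or down beyond 5 SD from buffer-only wells, on both duplicate plates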
HEK293 MPD ctr 2-2: second check of TRPC6 modulator effects in parental HEK293 cells | membrane potential dye fluorescence; after compound, maximal acetylcholine stimulation | inhibition, % at 10 µM | AID 488926 | shares compounds with TRPC6 inhibitor | 14% of 2,400 active;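 active = membrane potential signal drops by more than 5 SD from the mean control signal, in both duplicate plates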;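 also: plate controls were acetylcholine ECmax control wells for no effect and buffer only wells for full effect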
TRPC4/MOR mod: mouse TRPC4 off-target activity of TRPC6 modulators; shares compounds with TRPC6 inhibitor; HEK293 TRPC4/mu-opioid, membrane potential fluorescence; percent change from control (negative = decrease, positive = increase), % at 10 µM; 69% of 2,400 active; AID 488927;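 active = membrane potential signal moved up or down beyond 5 SD of buffer control wells, in both duplicate plates, actives on both sides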;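 also: plate controls were assay buffer wells for no effect and DAMGO maximal-effect wells for full effect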
TRPC4/MOR inh 2: mouse TRPC4 off-target activity of TRPC6 modulators, second screen; 55% of 2,400 active; HEK293 TRPC4/mu-opioid, membrane potential dye fluorescence; stimulated with maximal-effect DAMGO; AID 488928; shares compounds with TRPC6 inhibitor; inhibition, % at 10 µM;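 active = drop in membrane potential signal beyond 5 SD of the control wells in both duplicate plates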;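 also: TRPC4 counter screen for TRPC6 hits run under conditions tuned for TRPC6 not TRPC4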
TRPC6 block conf: mouse TRPC6 inhibitor confirmation; HEK293-TRPC6, membrane potential dye, ACh-evoked depolarization; 43% of 3,300 active; shares compounds with TRPC6 inhibitor; inhibition, % at 10 µM;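 active = fluorescence ratio falls more than 5 SD below the full-stimulation control mean, in both duplicate runs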;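 also: integrated fluorescence ratio of peak minus minimum over baseline after agonist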
TRPC6 act confirm: confirmation of mouse TRPC6 activators | activation, % at 10 µM | HEK293-TRPC6 membrane potential dye fluorescence, FDSS | 11% of 2,800 active | AID 488961 | shares compounds with TRPC6 inhibitor;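 active = ratio signal rise beyond 5 SD above unstimulated control wells' mean, seen in both duplicate runs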;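 also: plate controls were buffer EC0 wells for no effect and acetylcholine ECmax response for full effect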
Starred values were filed as active, the others as inactive; i = inactive; . = not tested or not shown; + = active, no number.

SMILES	TRPC6 activator	TRPC4 act	TRPC4 PAM	TRPC6 inhibitor	TRPC4 inh	HEK293 MPD ctr-2	HEK293 MPD ctr 2-2	TRPC4/MOR mod	TRPC4/MOR inh 2	TRPC6 block conf	TRPC6 act confirm	others
CC1=NN2C(=N)/C(=C\c3cc(C)n(-c4ccc(C)cc4)c3C)C(=O)N=C2S1	i	i	i	i	i	.	.	.	.	.	.
CC(=O)c1c(C)n(-c2ccccc2)c2ccc(OCC(O)CN3CCOCC3)cc12 (stereo not drawn)	i	i	i	i	i	.	.	.	.	.	.
COc1cccc2sc(N(CCN(C)C)C(=O)c3ccc(S(=O)(=O)N4CCCC4)cc3)nc12	i	i	i	i	i	.	.	.	.	.	.
Cc1cc(=O)oc2cc(OCC(=O)N3CCN(C(=O)c4ccco4)CC3)ccc12	i	i	i	-5.5*	i	i	i	i	i	i	i
CCc1ccc(NCc2ccc(OC)c(Cn3ccnc3)c2)cc1	i	i	i	-5.4*	i	i	i	-10%*	52%*	40%*	i
CCN(CC)CC#CCOC(=O)C(O)(c1ccccc1)C1CCCCC1 (stereo not drawn)	i	i	i	-6.4*	i	121%*	97%*	26%*	i	81%*	.
COC(=O)c1ccc2c(c1)C(C)(C)C(/C=C/c1ccc(OC)c(OC)c1OC)=[N+]2C	i	i	i	-9.6*	i	-179%*	88%*	-190%*	56%*	72%*	i
O=C(NNC(=S)NC(=O)c1cccc([N+](=O)[O-])c1)c1ccc(O)cc1	i	i	i	i	i	.	.	.	.	.	.
CS(=O)c1ccccc1-c1nc(-c2cccc(Cl)c2)no1 (stereo not drawn)	i	i	i	-9.8*	i	.	.	.	.	i	i	TRPC4 sel inh 2=i;TRPC4 spec=i;HEK293 MPD ctr 2-1=i;HEK293 MPD ctr-1=i
CCOc1ccc(CN2CCN(Cc3cc4c(cc3Cl)OCO4)CC2CCO)cc1 (stereo not drawn)	i	i	i	i	i	.	.	.	.	.	.
Cc1cc(=O)n2nc(N3CCCC(C(=O)N4CCc5ccccc54)C3)sc2n1 (stereo not drawn)	i	i	i	-8.7*	i	.	.	.	.	i	i	TRPC4 sel inh 2=i;TRPC4 spec=i;HEK293 MPD ctr 2-1=i;HEK293 MPD ctr-1=i
CCOC(=O)c1csc(NC(=O)c2ccc3c(c2)OCCO3)n1	i	i	i	i	i	.	.	.	.	.	.
Cc1ccc(C)c(N2CCN(C(=O)CCCOc3cc(=O)n(C)c4ccccc34)CC2)c1	i	i	i	-6.2*	i	139%*	i	30%*	i	55%*	.
CN(C)CCN(Cc1ccco1)C(=O)c1oc2ccccc2c1NC(=O)COc1ccccc1	i	i	i	-5.7*	i	90%*	i	i	85%*	55%*	i
CC1CN(S(=O)(=O)c2ccc(C(=O)N(CCCN(C)C)c3nc4c(Cl)cccc4s3)cc2)CC(C)O1 (stereo not drawn)	i	i	i	-7.5*	i	i	i	-14%*	68%*	i	i
COc1ccc(-c2nc3cccc(C)n3c2NCC2CCCO2)cc1O (stereo not drawn)	i	i	i	-6*	i	-232%*	i	-42%*	46%*	45%*	i
CC(=O)NC(Cc1cc(C)ccc1C)C(=O)N1CCN(C(=O)c2ccc([N+](=O)[O-])cc2)CC1 (stereo not drawn)	i	i	i	i	i	.	.	.	.	.	.
CN(C)CCSc1nc(N)c2c3c(sc2n1)CN(C)CC3	i	i	i	-8.6*	i	-210%*	i	-39%*	46%*	55%*	i
CCc1sc(C(=O)Nc2ccc(F)cc2C)cc1C	i	i	i	i	i	.	.	.	.	.	.
Cc1ccc(C)c(N2CCN(c3ccncc3N)CC2)c1	i	i	i	-6.5*	i	i	i	i	52%*	i	i
CCCCNC(=O)c1cc(C)nn1-c1ccccc1	i	i	i	i	i	.	.	.	.	.	.
CCOc1ccc(-c2nnc(-c3ccncc3)o2)cc1OCC	i	i	i	-5.5*	i	-173%*	i	-36%*	32%*	i	i
Cc1cc(C)c2nc(N3CCC(C(=O)NCc4cccnc4)CC3)sc2c1	i	i	i	-5.3*	i	i	i	i	i	i	i
COc1ccc(-n2cc(CNC3CCC(O)CC3)c(-c3cccc(F)c3)n2)cc1 (stereo not drawn)	i	i	i	-8.3*	i	.	.	.	.	i	i	TRPC4 sel inh 2=i;TRPC4 spec=i;HEK293 MPD ctr 2-1=i;HEK293 MPD ctr-1=i
CCCn1c(=N)c(C(=O)NC2CCCC2)cc2c(=O)n3cccc(C)c3nc21	i	i	i	-6.8*	i	.	.	.	.	78%*	i	TRPC4 sel inh 2=62%*;TRPC4 spec=-14%*;HEK293 MPD ctr 2-1=-32%*;HEK293 MPD ctr-1=-170%*
COC(=O)c1ccccc1NC(=O)c1cc[n+]([O-])cc1	i	i	i	i	i	.	.	.	.	.	.
COC(=O)c1c(-c2ccc3ccccc3c2)csc1NC(=O)Cc1ccc(OC)c(OC)c1	i	i	i	-5.8*	i	i	i	i	i	i	i
N#CCCN(CCN1CCCC1)S(=O)(=O)c1ccc(-c2ccc([N+](=O)[O-])cc2)cc1	i	i	i	-7.8*	i	.	.	.	.	88%*	i	TRPC4 sel inh 2=32%*;TRPC4 spec=-27%*;HEK293 MPD ctr 2-1=30%*;HEK293 MPD ctr-1=-268%*
